{"data": "Measurements pooled from the literature", "target": "Carbonic anhydrase 2 (CA2, Homo sapiens, UniProt P00918)", "read-out": "enzyme activity", "action": "inhibitor", "note": "Lines come from different studies, so protocols differ."}
{"SMILES": "OC1CCN(c2ccc(/C=N/NC(=S)NCc3ccc(Cl)cc3)cc2)CC1", "Ki [nM]": 378}
{"SMILES": "C[C@H]1CCC[C@H](C(=O)Nc2nnc(S(N)(=O)=O)s2)C1 (racemic)", "assay": "stopped-flow", "Ki [nM]": 14.9}
{"SMILES": "CC(C)CNC(=S)N/N=C/c1ccc(N2CCC(O)CC2)cc1", "Ki [nM]": 716}
{"SMILES": "OCCOCCN1CCN(C(c2ccccc2)c2ccc(Cl)cc2)CC1 (centres unmarked)", "assay": "absorbance", "Ki [nM]": 11500}
{"SMILES": "N#CSCCCCOc1ccc2c(-c3ccccc3)cc(=O)oc2c1", "assay": "stopped-flow", "Ki [nM]": "> 100000"}
{"SMILES": "Cc1cccc(C)c1NC(=S)N/N=C/c1ccc(N2CCC(O)CC2)cc1", "Ki [nM]": 436}
{"SMILES": "NS(=O)(=O)c1nnc(NC(=O)C2CC23CCCOC3)s1 (centres unmarked)", "assay": "stopped-flow", "Ki [nM]": 50.8}
{"SMILES": "OC1CCN(c2ccc(/C=N/NC(=S)NCc3ccccc3)cc2)CC1", "Ki [nM]": 561}
{"SMILES": "C[C@H]1c2cccc(O)c2C(=O)C2=C(O)[C@]3(O)C(=O)C(C(N)=O)=C(O)[C@@H](N(C)C)[C@@H]3[C@@H](O)[C@@H]21", "assay": "absorbance", "Ki [nM]": 8970}
{"SMILES": "NS(=O)(=O)c1cnc(NC(=O)CC2CCCCC2)s1", "assay": "stopped-flow", "Ki [nM]": 54.3}
{"SMILES": "Cc1cncc(CN2CCC(=C3c4ccc(Cl)cc4CCc4cccnc43)CC2)c1", "assay": "absorbance", "Ki [nM]": 9180}
{"SMILES": "NS(=O)(=O)c1nnc(NC(=O)C2CCC3(CCC3)CC2)s1", "assay": "stopped-flow", "Ki [nM]": 21.7}
{"SMILES": "OC1CCN(c2ccc(/C=N/NC(=S)Nc3ccc(Cl)cc3)cc2)CC1", "Ki [nM]": 401}
{"SMILES": "Nc1ccc(S(=O)(=O)c2ccc(N)cc2)cc1", "assay": "absorbance", "Ki [nM]": 9480}
{"SMILES": "NS(=O)(=O)c1nnc(NC(=O)C2CCC3(CCCCC3)CC2)s1", "assay": "stopped-flow", "Ki [nM]": 32.6}
{"SMILES": "CCOCCn1c(C2CCN(CCc3ccc(C(C)(C)C(=O)O)cc3)CC2)nc2ccccc21", "assay": "absorbance", "Ki [nM]": 8440}
{"SMILES": "Cc1c(Cl)c(=O)oc2cc(OCCCCSC#N)ccc12", "assay": "stopped-flow", "Ki [nM]": "> 100000"}
{"SMILES": "O=c1[nH]c(=O)n([C@H]2C[C@H](O)[C@@H](CO)O2)cc1/C=C/Br", "assay": "absorbance", "Ki [nM]": 7440}
{"SMILES": "NS(=O)(=O)c1nnc(NC(=O)C(F)CC2CCCCC2)s1 (centres unmarked)", "assay": "stopped-flow", "Ki [nM]": 4.9}
{"SMILES": "OC1CCN(c2ccc(/C=N/NC(=S)Nc3ccc(Br)cc3)cc2)CC1", "Ki [nM]": 334}
